pEC50, pIC50: −log10 of the molar value. Active and inactive are the calls of the source. The rule behind the calls is not given here.
How the values were obtained:
[1] = biological target: Epidermal growth factor receptor (Homo sapiens, UniProt P00533); assay: Inhibition of EGFR (unknown origin) assessed as incorporation of [32P] gamma-ATP in to myelin basic protein after 30 mins by autoradiographic analysis
[2] = biological target: Fibroblast growth factor receptor 1 (Homo sapiens, UniProt P11362); assay: Inhibition of FGFR1 (unknown origin) assessed as incorporation of [32P] gamma-ATP in to myelin basic protein after 30 mins by autoradiographic analysis
Chain of Fibroblast growth factor receptor 1 (P11362 whole entry): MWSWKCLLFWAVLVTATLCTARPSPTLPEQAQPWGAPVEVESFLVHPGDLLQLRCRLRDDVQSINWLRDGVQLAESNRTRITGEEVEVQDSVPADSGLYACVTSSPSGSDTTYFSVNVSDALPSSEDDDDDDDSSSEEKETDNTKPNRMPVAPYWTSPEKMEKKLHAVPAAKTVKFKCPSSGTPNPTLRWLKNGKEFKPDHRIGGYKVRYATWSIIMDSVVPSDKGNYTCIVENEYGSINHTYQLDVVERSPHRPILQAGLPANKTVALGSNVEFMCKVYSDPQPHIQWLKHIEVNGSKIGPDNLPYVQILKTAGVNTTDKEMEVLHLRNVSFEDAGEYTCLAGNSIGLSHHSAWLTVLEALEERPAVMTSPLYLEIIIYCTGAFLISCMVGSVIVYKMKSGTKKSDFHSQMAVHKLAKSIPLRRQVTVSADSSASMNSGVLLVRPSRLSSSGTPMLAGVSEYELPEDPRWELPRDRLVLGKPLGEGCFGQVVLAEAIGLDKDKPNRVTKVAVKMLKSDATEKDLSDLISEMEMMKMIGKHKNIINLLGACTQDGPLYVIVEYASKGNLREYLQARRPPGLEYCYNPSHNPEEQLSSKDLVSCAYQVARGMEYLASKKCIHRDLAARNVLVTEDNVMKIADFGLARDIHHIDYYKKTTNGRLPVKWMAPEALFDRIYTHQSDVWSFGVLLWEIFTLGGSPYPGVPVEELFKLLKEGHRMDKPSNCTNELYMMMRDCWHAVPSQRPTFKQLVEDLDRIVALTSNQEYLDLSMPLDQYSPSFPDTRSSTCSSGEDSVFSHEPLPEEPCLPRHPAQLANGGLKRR

[3] = biological target: Tyrosine-protein kinase ABL1 (Homo sapiens, UniProt P00519); assay: Inhibition of Abl1 (unknown origin) assessed as incorporation of [32P] gamma-ATP in to myelin basic protein after 30 mins by autoradiographic analysis
Chain of Tyrosine-protein kinase ABL1 (P00519 whole entry): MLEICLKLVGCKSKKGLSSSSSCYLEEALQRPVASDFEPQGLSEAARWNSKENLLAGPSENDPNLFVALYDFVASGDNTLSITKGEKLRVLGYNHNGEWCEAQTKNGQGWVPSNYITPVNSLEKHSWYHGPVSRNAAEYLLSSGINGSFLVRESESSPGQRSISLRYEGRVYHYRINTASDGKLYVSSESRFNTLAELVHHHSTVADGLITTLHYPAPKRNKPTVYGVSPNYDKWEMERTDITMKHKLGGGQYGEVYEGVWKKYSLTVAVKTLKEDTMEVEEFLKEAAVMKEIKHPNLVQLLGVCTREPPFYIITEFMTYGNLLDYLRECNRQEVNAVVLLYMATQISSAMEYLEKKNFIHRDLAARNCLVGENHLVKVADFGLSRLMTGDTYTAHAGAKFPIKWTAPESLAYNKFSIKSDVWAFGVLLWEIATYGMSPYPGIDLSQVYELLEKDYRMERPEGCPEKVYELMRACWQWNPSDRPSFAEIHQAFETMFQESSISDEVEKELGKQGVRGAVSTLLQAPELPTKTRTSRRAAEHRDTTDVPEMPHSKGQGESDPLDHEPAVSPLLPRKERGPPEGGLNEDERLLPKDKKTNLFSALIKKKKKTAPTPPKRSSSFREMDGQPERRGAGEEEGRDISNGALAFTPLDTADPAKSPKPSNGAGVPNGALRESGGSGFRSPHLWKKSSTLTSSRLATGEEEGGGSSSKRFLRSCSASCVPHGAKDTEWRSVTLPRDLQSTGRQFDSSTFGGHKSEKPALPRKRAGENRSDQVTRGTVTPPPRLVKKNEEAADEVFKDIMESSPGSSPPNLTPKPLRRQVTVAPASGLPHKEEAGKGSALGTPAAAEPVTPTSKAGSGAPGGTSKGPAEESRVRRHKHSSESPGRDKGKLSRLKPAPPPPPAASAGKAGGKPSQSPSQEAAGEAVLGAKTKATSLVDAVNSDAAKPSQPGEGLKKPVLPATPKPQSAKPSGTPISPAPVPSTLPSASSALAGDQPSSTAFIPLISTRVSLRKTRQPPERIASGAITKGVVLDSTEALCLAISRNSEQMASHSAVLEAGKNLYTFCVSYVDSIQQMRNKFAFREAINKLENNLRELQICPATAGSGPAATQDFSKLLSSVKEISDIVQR

[4] = biological target: Proto-oncogene tyrosine-protein kinase Src (Homo sapiens, UniProt P12931); assay: Inhibition of Src (unknown origin) assessed as incorporation of [32P] gamma-ATP in to myelin basic protein after 30 mins by autoradiographic analysis
Chain of Proto-oncogene tyrosine-protein kinase Src (P12931 2-536 limits assumed): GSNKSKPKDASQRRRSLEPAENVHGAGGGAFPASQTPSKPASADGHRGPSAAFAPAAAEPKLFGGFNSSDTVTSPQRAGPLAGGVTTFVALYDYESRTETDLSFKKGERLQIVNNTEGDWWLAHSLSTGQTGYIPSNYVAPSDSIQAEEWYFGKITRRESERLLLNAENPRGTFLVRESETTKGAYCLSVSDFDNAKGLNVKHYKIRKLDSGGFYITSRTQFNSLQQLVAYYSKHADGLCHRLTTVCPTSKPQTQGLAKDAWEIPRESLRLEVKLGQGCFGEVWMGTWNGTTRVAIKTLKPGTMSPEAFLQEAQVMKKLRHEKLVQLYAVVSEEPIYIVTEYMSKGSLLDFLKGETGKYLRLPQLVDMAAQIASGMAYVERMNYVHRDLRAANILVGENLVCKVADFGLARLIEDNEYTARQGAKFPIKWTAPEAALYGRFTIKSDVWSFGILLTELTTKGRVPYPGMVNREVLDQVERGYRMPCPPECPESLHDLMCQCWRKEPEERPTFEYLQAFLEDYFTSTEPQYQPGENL

Tubulin = Tubulin (Bos taurus, UniProt Q6B856+Q862L2+Q862F3); assay: Inhibition of bovine brain tubulin polymerization after 20 mins by turbidimetry analysis
Summary of the method: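 Electrophoretically homogeneous bovine brain tubulin at 10 μM (1.0 mg/mL) in 0.8 M monosodium glutamate, pH 6.6, with compound in 4% (v/v) DMSO. Preincubated 15 min at 30 °C without GTP, then chilled; 0.4 mM GTP added at 0 °C. Temperature raised to 30 °C and turbidity followed at 350 nm.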

[5] = Cytotoxicity against human OVCAR8 cells assessed as inhibition of cell proliferation by SRB assay; format: functional, cell-based; settings: OVCAR-8
Summary of the method: (§1)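 Cell protein measured with sulforhodamine B. NCI/ADR-RES is isogenic with OVCAR-8 but overexpresses P-gp. Values are mean SD of at least three independent experiments.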

A-431 = assay: Cytotoxicity against human A431 cells assessed as reduction in cell viability after 68 hrs by MTT assay; format: functional, cell-based; settings: A-431, 68 h
[6] = Cytotoxicity against human NCI-ADR-RES cells assessed as inhibition of cell proliferation by SRB assay; format: functional, cell-based; summary of the method: as §1
[7] = Cell cycle arrest in human OVCAR8 cells assessed as increase in number of cells at G2/M phase at 1 uM after 30 mins by flow cytometry; format: functional, cell-based; settings: OVCAR-8, in the assay text read “after 24 hrs” for “after 30 mins”
Summary of the method: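 OVCAR-8 cells grown in DMEM with 10% heat-inactivated FBS plus penicillin/streptomycin, 37 °C, 5% CO2. Exposed 24 h to 1 μM compound or drug-free medium. Fixed in 70% cold ethanol, RNase-treated (100 μg/mL, 30 min, 37 °C), stained with propidium iodide (100 μg/mL, 30 min, room temperature). 10 000 events per sample read by flow cytometry for G2/M fraction.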

Chain of Epidermal growth factor receptor (P00533 whole entry): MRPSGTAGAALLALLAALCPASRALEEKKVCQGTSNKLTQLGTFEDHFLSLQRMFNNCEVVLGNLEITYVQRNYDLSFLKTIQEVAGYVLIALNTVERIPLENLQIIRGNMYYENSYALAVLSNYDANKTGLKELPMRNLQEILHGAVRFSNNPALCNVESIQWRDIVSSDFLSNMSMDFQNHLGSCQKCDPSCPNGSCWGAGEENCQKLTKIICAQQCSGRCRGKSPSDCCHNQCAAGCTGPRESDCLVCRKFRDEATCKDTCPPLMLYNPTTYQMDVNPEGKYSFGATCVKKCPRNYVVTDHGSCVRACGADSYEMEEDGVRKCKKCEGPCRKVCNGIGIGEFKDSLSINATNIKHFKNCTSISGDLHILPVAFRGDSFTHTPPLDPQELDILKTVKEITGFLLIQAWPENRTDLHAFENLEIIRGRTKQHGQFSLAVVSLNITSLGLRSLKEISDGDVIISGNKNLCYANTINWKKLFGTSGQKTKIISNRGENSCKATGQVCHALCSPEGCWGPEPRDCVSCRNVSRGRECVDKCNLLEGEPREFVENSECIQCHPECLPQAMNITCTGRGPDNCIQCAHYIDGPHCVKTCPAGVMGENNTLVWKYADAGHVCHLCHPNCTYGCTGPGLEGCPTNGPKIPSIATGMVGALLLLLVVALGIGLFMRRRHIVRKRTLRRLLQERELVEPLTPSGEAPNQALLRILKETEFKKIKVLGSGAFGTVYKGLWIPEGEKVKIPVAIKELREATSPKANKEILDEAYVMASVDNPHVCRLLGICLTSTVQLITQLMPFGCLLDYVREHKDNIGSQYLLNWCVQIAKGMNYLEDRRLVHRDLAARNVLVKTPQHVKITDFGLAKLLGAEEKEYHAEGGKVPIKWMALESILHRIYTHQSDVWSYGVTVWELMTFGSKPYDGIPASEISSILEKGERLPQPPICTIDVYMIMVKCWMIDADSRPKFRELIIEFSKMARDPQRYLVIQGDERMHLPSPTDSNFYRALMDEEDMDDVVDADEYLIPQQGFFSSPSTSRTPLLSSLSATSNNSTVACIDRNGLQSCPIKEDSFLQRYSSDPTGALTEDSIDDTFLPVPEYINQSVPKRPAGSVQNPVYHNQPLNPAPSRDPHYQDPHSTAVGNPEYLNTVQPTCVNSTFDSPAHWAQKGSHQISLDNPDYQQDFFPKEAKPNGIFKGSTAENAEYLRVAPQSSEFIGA

Row | pIC50 [1] | pIC50 [2] | pIC50 [3] | pIC50 [4] | IC50 (Tubulin) | Structure (SMILES) | pEC50 [5] | pEC50 (A-431) | pEC50 [6] | Activity [7]
1 | < 5.00 | < 5.00 | < 5.00 | < 5.00 | > 20 µM | c1ccc(-c2csc(Nc3ncnc4cc5c(cc34)OCCO5)n2)cc1 | – | – | – | –
2 | – | – | – | – | 2.3 µM | c1ccc(-c2cccc(Nc3ncnc4cc5c(cc34)OCCCO5)c2)cc1 | 6.26 | 6.18 | – | –
3 | < 5.00 | < 5.00 | < 5.00 | < 5.00 | 3 µM | Cl.c1cc(Nc2ncnc3cc4c(cc23)OCCO4)cc(-c2ccc[nH]2)c1 | 5.40 | – | 5.44 | –
4 | – | – | – | – | 4 µM | c1ccc(-c2cccc(Nc3ncnc4cc5c(cc34)OCCO5)c2)cc1 | 6.30 | – | – | –
5 | < 5.00 | < 5.00 | < 5.00 | < 5.00 | – | CC(=O)O[C@H]1C(=O)[C@@]2(C)[C@H]([C@H](OC(=O)c3ccccc3)[C@]3(O)C[C@H](OC(=O)[C@H](O)[C@@H](NC(=O)c4ccccc4)c4ccccc4)C(C)=C1C3(C)C)[C@]1(OC(C)=O)CO[C@@H]1C[C@@H]2O [PACLITAXEL] | 7.74 | – | 7.89 | –
6 | < 5.00 | < 5.00 | < 5.00 | < 5.00 | 3.2 µM | Cl.c1ccc(-c2cccc(Nc3ncnc4cc5c(cc34)OCCO5)c2)nc1 | – | – | – | –
7 | < 5.00 | < 5.00 | < 5.00 | < 5.00 | > 20 µM | c1ccc(-c2ccnc(Nc3ncnc4cc5c(cc34)OCCO5)n2)cc1 | – | – | – | –

Second part, the compound before the results:

Row | Structure (SMILES) | pIC50 [1] | pIC50 [2] | pIC50 [3] | pIC50 [4] | IC50 (Tubulin) | pEC50 [5] | pEC50 (A-431) | pEC50 [6] | Activity [7]
8 | Cl.c1cc(Nc2ncnc3cc4c(cc23)OCCO4)cc(-c2cccs2)c1 | < 5.00 | < 5.00 | < 5.00 | < 5.00 | 1.2 µM | 8.00 | – | 8.40 | Active
9 | c1ccc(-c2cccc(Nc3ncnc4cc5c(cc34)OCO5)c2)cc1 | – | – | – | – | 1.1 µM | 7.52 | – | – | Active
10 | COc1cc2ncnc(Nc3cccc(-c4ccccc4)c3)c2cc1OC | < 5.00 | < 5.00 | < 5.00 | < 5.00 | > 20 µM | – | – | – | –
11 | Cl.c1cc(Nc2ncnc3cc4c(cc23)OCCO4)cc(-c2ccco2)c1 | < 5.00 | < 5.00 | < 5.00 | < 5.00 | 12 µM | – | – | – | –
12 | COc1ccc(/C=C\c2cc(OC)c(OC)c(OC)c2)cc1O [COMBRETASTATIN A4] | < 5.00 | < 5.00 | < 5.00 | < 5.00 | – | 8.26 | – | 5.30 | –

— ChEMBL document CHEMBL3297684, “Discovery of biarylaminoquinazolines as novel tubulin polymerization inhibitors” (J Med Chem, 2014)
